Measured values of several laboratories.
Protocols differ between the studies behind these lines.
Cell line: A549
Effect on: cell growth or viability

| Compound | technique | time | IC50 |
| --- | --- | --- | --- |
| CCc1oc2cc(S(=O)(=O)Nc3ccc(S(=O)(=O)Nc4nccs4)cc3)ccc2c1C(=O)c1cc(Br)c(O)c(Br)c1 | MTT | 96 h | 226 µM |
| CC(C)[C@@H]1NC(=O)[C@@H](Cc2c[nH]cn2)NC(=O)[C@H]([C@@H](C)O)NC(=O)[C@@H](CCCN)NC(=O)[C@H](Cc2ccccc2)NC(=O)[C@@H](Cc2ccccc2)NC1=O | ATP luminescence | – | 55.8 µM |
| CCCCn1cnc2ccc(-c3ccc(NC(=O)Nc4ccc(OC(F)(F)F)cc4)nc3)cc2c1=O | CCK-8 | 72 h | > 10 µM |
| NS(=O)(=O)c1ccc(-n2nc(-c3nnc(CCl)o3)cc2-c2ccccc2)cc1 | fluorescence | 48 h | 22.3 µM |
| O=C(Cn1cc(COc2ncnc3[nH]cnc23)nn1)Nc1ccc(O)cc1 | MTT | – | 26 µM |
| Cc1ccc(C(C)C)c(OC2=C(Cl)C(=O)c3ccccc3C2=O)c1 | MTT | 24 h | 40 µg/mL |
| O=C(O)c1ccc(NCc2cccc([N+](=O)[O-])c2)cc1 | resazurin | 72 h | > 100 µM |
| CCCn1cnc2ccc(-c3ccc(NC(=O)CC)nc3)cc2c1=O | CCK-8 | 72 h | 2.35 µM |
| O=C(NO)Nc1nc2ccc(Br)cc2c(=O)n1-c1ccccc1 | MTT | 48 h | 28 µM |
| CCCCC(=O)Nc1ccc(-c2ccc3ncn(CC)c(=O)c3c2)cn1 | CCK-8 | 72 h | 0.92 µM |
| C(=N\Nc1cc(N/N=C/c2ccc3ccccc3n2)ncn1)/c1ccc2ccccc2n1 | MTT | 48 h | 16.7 µM |
| C/C(=N\N=C(/C)c1c(O)c2ccccc2oc1=O)c1c(O)c2ccccc2oc1=O | MTT | 48 h | 39.5 µM |
| O=[N+]([O-])c1ccc(NC(=S)N/N=C/c2cccc3cc4ccccc4nc23)cc1 | MTT | 48 h | > 50 µM |
| O=C(Nc1ccc(F)cc1)Nc1nc2cc(-c3ccc4ncn(CCC5CCCCC5)c(=O)c4c3)ccc2s1 | MTT | 72 h | 9.1 µM |
| CCCCC(=O)Nc1ccc(-c2ccc3ncn(CCC)c(=O)c3c2)c(C)n1 | CCK-8 | 72 h | > 10 µM |
| CNC(=O)c1cc(Oc2ccc(NC(=O)Nc3ccc(Cl)c(C(F)(F)F)c3)cc2)ccn1 | MTT | 24 h | 2.92 µM |
| CCCCn1cnc2ccc(-c3ccc(NC(=O)Nc4ccc(OC)cc4)nc3)cc2c1=O | CCK-8 | 72 h | > 10 µM |
| O=C(Nc1cccc(F)c1)Nc1nc2cc(-c3ccc4ncn(Cc5ccccc5)c(=O)c4c3)ccc2s1 | MTT | 72 h | 3.49 µM |
| C#CCn1cnc2ccc(-c3ccc(NC(=O)CCCC)nc3)cc2c1=O | CCK-8 | 72 h | > 10 µM |
| O=C(Nc1ccc(F)cc1)Nc1nc2cc(-c3ccc4ncn(CC(=O)N5CCOCC5)c(=O)c4c3)ccc2s1 | MTT | 72 h | > 20 µM |
| CCCCCC(=O)Nc1ccc(-c2ccc3ncn(CCCC)c(=O)c3c2)cn1 | CCK-8 | 72 h | 1.34 µM |
| COc1cccc(NC(=O)Nc2nc3cc(-c4ccc5ncn(CCC6CCCCC6)c(=O)c5c4)ccc3s2)c1 | MTT | 72 h | 1.27 µM |
| O=C(C=Cc1ccc(OCCCCOc2ccc(C=CC(=O)c3cccs3)cc2)cc1)c1cccs1 | MTT | 48 h | 232 µM |
